In one assay the target is T1, hTas1R2/smTas1R3 (Homo sapiens, UniProt Q8TE23).
T1 sequence (Q8TE23 20-839): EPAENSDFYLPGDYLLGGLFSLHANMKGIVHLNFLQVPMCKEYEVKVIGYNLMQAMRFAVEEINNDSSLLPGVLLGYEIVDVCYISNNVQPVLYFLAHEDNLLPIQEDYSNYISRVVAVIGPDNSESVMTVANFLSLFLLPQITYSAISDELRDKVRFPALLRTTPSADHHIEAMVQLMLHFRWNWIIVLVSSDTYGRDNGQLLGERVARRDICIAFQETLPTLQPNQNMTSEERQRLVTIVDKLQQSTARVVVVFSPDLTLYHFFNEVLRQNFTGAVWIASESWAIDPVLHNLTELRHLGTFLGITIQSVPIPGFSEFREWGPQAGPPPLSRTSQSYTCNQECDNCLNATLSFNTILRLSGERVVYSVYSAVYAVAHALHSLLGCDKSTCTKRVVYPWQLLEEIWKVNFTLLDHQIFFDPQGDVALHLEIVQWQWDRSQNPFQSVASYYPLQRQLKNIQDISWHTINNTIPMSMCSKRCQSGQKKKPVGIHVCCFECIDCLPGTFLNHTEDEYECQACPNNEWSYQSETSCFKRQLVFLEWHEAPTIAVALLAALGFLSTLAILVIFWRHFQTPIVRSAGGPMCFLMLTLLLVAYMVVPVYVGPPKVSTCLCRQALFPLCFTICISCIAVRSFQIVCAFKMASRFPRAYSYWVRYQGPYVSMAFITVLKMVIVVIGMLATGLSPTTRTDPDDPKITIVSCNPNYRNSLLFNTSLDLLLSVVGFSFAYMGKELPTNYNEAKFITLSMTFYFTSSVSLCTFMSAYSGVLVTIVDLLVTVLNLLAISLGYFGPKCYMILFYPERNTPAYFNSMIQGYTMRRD
Nature of the assay: Ca2+ mobilization, mismatched receptor. The following applies: aspartame 10mM, neotame 1mM, sucralose 2 mM, D-tryptophan 5mM, sucrose 150mM; vs control / wild type human receptor. It is filed as cell-based, human/squirrel monkey. The method, boiled down:
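Transfected HEK293E cells (50,000/well; 0.06 μg Tas1R plasmid and 0.06 μg Gα16-gust44 per well) were medium-changed at 20 h, then loaded after 24 h with 3 μM Fluo-4 AM in HBSS/20 mM HEPES for 1 h. Tastant added 30 s into scan; fluorescence (ex 488/em 525 nm) read every 2 s for 150 s. ΔF/F normalized to the hTas1R2/hTas1R3 sucralose response; three independent experiments; unpaired t test.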

The next assay has as its target T2, smTas1R2/hTas1R3 (Saimiri sciureus, UniProt A3QP08).
T2 sequence (A3QP08 20-834): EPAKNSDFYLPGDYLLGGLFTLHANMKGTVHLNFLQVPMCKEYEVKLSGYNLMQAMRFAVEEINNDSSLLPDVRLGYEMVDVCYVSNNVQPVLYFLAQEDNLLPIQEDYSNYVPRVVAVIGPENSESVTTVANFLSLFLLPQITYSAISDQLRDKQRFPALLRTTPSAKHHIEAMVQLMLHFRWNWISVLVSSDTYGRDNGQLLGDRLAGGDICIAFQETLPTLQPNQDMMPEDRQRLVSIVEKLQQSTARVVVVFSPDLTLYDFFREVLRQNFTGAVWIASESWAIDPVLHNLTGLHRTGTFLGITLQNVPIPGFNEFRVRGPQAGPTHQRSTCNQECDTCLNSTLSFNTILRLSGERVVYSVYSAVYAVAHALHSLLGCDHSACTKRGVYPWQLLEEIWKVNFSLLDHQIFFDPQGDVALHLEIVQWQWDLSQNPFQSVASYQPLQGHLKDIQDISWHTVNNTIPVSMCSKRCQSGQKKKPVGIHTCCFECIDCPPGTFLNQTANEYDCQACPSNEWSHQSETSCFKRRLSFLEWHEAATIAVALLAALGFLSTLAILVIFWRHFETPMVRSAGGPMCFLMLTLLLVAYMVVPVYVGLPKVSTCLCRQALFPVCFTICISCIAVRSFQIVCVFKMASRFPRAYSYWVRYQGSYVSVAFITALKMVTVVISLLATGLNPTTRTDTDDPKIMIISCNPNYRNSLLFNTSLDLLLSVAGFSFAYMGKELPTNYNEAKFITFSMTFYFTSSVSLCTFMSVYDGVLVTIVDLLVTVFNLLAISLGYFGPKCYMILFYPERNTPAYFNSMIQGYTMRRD
T2 sequence (Q7RTX0 21-852 partner): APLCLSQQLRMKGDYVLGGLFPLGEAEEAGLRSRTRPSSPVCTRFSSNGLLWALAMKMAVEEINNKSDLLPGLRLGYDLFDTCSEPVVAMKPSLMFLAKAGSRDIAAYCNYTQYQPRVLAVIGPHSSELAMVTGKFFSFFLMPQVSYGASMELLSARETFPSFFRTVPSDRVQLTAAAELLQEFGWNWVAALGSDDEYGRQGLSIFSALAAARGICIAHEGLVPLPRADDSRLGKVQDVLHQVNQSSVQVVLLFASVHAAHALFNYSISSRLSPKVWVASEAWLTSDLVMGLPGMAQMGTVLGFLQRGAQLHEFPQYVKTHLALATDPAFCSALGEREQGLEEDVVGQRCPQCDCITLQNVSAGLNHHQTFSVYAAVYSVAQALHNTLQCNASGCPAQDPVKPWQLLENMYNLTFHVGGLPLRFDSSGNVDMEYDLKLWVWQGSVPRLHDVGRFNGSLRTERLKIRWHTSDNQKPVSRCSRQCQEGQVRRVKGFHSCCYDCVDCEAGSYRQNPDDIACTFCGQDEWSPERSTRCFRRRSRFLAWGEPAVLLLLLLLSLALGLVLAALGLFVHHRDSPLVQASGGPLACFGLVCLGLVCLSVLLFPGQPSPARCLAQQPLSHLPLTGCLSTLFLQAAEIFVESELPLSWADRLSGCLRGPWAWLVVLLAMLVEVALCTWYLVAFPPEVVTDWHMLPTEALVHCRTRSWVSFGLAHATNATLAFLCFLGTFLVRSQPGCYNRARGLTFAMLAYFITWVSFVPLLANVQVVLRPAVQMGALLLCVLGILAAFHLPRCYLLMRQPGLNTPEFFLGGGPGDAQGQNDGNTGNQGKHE
As to the kind of experiment: Ca2+ mobilization, mismatched receptor. The following applies: aspartame 10mM, neotame 1mM, sucralose 2 mM, D-tryptophan 5mM, sucrose 150mM. The assay is classed as cell-based, human/squirrel monkey. The method in brief: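 HEK293E cells grown at 37°C in Opti-MEM with 5% FBS and seeded at 50,000/well. Cells co-lipofected with Tas1R plasmids and Gα16-gust44 (0.06 μg each per well); medium changed at 20 h, assayed 24 h later. Cells loaded 1 h with Fluo-4 AM in HEPES-buffered HBSS. Tastant added at 30 s; fluorescence (ex 488/em 525 nm) read every 2 s for 150 s more. ΔF/F normalised to human receptor maximal sucralose response; mean ± SEM, three independent experiments.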
In general terms: A change in cytosolic calcium serves as a functional read-out for many receptors and channels.

The structures appear in SMILES notation.

Data on two compounds can be found in publication PMC3149845 (The Journal of neuroscience : the official journal of the …, 2011).

With `N[C@H](Cc1c[nH]c2ccccc12)C(=O)O` [D-tryptophan], the “calcium response to sweetener” value was “reduced responses” on hTas1R2/smTas1R3 and “remained intact or reduced” on smTas1R2/hTas1R3.

Consider `OC[C@H]1O[C@@](CO)(O[C@H]2O[C@H](CO)[C@@H](O)[C@H](O)[C@H]2O)[C@@H](O)[C@@H]1O` [sucrose], for which the “calcium response to sweetener” value on hTas1R2/smTas1R3 is “reduced responses”; at smTas1R2/hTas1R3, “remained intact or reduced”.
